These results are taken from article PMC7984436 (Clinical Pharmacology in Drug Development, 2020).

Data set [1] relates to CYP3A. To be noted: oral contraceptives that are substrates of CYP3A; cited from earlier work.
The format of data set [2] is in vivo, human. To be noted: for Tmax: median (minimum through maximum); for Cmax: n = 22, mean ± SD; for t1/2: mean ± SD.
The conditions of data set [3]: cited from earlier work; for elimination half-life: background statement for the sampling period, no reference given.
In data set [4] the test system is CYP3A. To be noted: cited from earlier work.
A further data set concerns CYP2B6. The data set is described as follows: In vivo effect of upadacitinib on CYP2B6. Also noted: species or system human.
Data set [5] is described as follows: Safety monitoring in the phase 1 study. The class given is in vivo, human. The settings on record: healthy subjects. The method in brief:
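Healthy adults aged 18-55 took part in a single-centre, open-label, two-period, single-sequence study with 24-day on-site confinement. Period 1 gave a single oral 150 mg extended-release CYP2B6 probe substrate dose after at least a 10-hour fast. Period 2 repeated that dose on day 12 of 16 days of oral test compound. Throughout, safety checks covered adverse events, physical exams, vital signs, ECG, haematology, chemistry and urinalysis.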

The conditions of data set [6]: cited from earlier work.
For data set [7] the following is noted: cited from earlier work. This is another data set of the same source.
For data set [8], the system named is CYP enzymes (CYP1A2, CYP2B6, CYP2C8, CYP2C9, CYP2C19, CYP2D6, and CYP3A4). The settings on record: at clinically relevant concentrations, cited from earlier work.
The next data set concerns CYP2B6 mRNA. The settings on record: in vitro, at concentrations higher than clinically relevant; cited from earlier work.
Data set [9] deals with CYP1A2, CYP2C9, CYP2C19, or CYP2D6. The settings on record: chronic dosing of upadacitinib 30 mg once daily, healthy volunteers; cited from earlier work.
A further data set has as its system JAK1. To be noted: less potent against JAK2, JAK3, and tyrosine kinase; cited from earlier work.
The mark [10] stands for this setting: Study period 2, day 12: upadacitinib 30 mg once daily + bupropion 150 mg.
[11] abbreviates: with upadacitinib 30 mg once daily.
[12] abbreviates: Period 1, day 1: bupropion 150-mg single dose.
[13] abbreviates: Period 2, day 12: upadacitinib 30 mg once daily + bupropion 150-mg single dose.
The mark [14] stands for this setting: Study period 1, day 1: bupropion 150 mg alone.
Where [15] appears, read: with upadacitinib relative to bupropion alone.
The mark [16] stands for this setting: with multiple doses of rifampin (broad CYP inducer).
[17] abbreviates: with the strong CYP3A inhibitor ketoconazole.

Molecules are shown by their SMILES. Entries after “also recorded” stand apart in the source; their conditions may differ. Read-outs that look alike come from different tables or passages of the source.

On to `C#C[C@]1(O)CC[C@H]2[C@@H]3CCc4cc(O)ccc4[C@H]3CC[C@@]21C` [ethinylestradiol], for which the “impact of upadacitinib on exposure” value in the data set with CYP3A [1] is “no impact”.

For the compound `CC(NC(C)(C)C)C(=O)c1cccc(Cl)c1` (stereo not shown) [Bupropion, bupropion], the Tmax in data set [2] (setting [10]) is on record as 5.0 (3.0‐8.0) h. In [2] (human, plasma, oral, 150 mg), this compound displayed a total exposure AUC(0-inf) of 859 ng·h/mL and an AUC(0-t) of 869 ± 271 ng·h/mL. This compound also came in with a peak concentration (Cmax) in data set [2] (human, plasma, oral, 150 mg, Cmax, Study period 1, day 1: bupropion 150 mg alone, plasma) of 83.5 ± 26.2 ng/mL. In addition, in data set [3], the elimination half-life result was “approximately 20 hours”.

With `Cc1ncc2n1-c1ccc(Cl)cc1C(c1ccccc1F)=NC2` [midazolam], in the data set with CYP3A [4] (chronic dosing of upadacitinib 30 mg once daily, healthy volunteers), the “decrease in exposures of midazolam” value was 26%. Besides, in the data set on CYP3A [4] (setting [11]), the “decrease in midazolam AUC” value is recorded as 26% and the “decrease in midazolam Cmax” value is 26%.

`C[C@H]1NC(C)(C)CO[C@]1(O)c1cccc(Cl)c1` [Hydroxybupropion, hydroxybupropion]: in [2] (setting [12]), the “Hydroxybupropion-to-bupropion metabolic ratio, AUCinf, central value, reference” value came out at 16.9; the “Hydroxybupropion-to-bupropion metabolic ratio, AUCt, central value, reference” value worked out at 16.5; the “Hydroxybupropion-to-bupropion metabolic ratio, Cmax, central value, reference” value is listed as 3.83. In data set [2] (setting [13]), the “Hydroxybupropion-to-bupropion metabolic ratio, AUCinf, central value, test” value is on record as 13.2; the “Hydroxybupropion-to-bupropion metabolic ratio, AUCt, central value, test” value is reported as 13.1; the “Hydroxybupropion-to-bupropion metabolic ratio, Cmax, central value, test” value is 3.45. Besides, in data set [2] (setting [14]), the t1/2 worked out at 25.1 ± 6.8 h and the Tmax is on record as 10.0 (5.0‐24.0) h. Besides, the Cmax in data set [2] (Study period 1, day 1: bupropion 150 mg alone, plasma) is listed as 336 ± 150 ng/mL. In addition, in [2] (setting [10]), the t1/2 was found to be 23.9 ± 5.6 h and the Tmax is reported as 10.0 (6.0‐24.0) h. For the same compound, in data set [2] (Study period 2, day 12: upadacitinib 30 mg once daily + bupropion 150 mg, plasma), the Cmax is 264 ± 121 ng/mL. In data set [2] (with upadacitinib 30 mg once daily relative to bupropion alone), the “AUCt ratio of central values, point estimate” value is recorded as 0.726. In addition, the “exposures (AUCinf) lower when administered with upadacitinib” value in [2] (with upadacitinib 30 mg once daily versus bupropion alone) is listed as 28%. For the same compound, in [2] (setting [15]), the “Hydroxybupropion-to-bupropion metabolic ratio, AUCinf, ratio of central values, point estimate” value was 0.780; the “Hydroxybupropion-to-bupropion metabolic ratio, AUCt, ratio of central values, point estimate” value is 0.790; the “Hydroxybupropion-to-bupropion metabolic ratio, Cmax, ratio of central values, point estimate” value is on record as 0.902. The elimination half-life entry in [3] is listed as “approximately 20 hours”. For the same compound, the “range of variability in hydroxybupropion exposures” value in data set [3] (inter- and intrasubject variability) is listed as 20% to 50%.

Take `C#C[C@]1(O)CC[C@H]2[C@@H]3CCC4=CC(=O)CC[C@@H]4[C@H]3CC[C@@]21CC` [levonorgestrel]: in the data set on CYP3A [1], the “impact of upadacitinib on exposure” value is “no impact”.

Consider `CC[C@@H]1CN(C(=O)NCC(F)(F)F)C[C@@H]1c1cnc2cnc3[nH]ccc3n12` [upadacitinib], for which the “effect on bupropion exposures (Cmax or AUC)” value with CYP2B6 (bupropion on day 12 of 16-day upadacitinib 30 mg once daily regimen) is on record as “no relevant effect”. In the data set on CYP2B6 (upadacitinib 30 mg once daily, multiple doses), the “effect on pharmacokinetics of substrates metabolized by CYP2B6” value is recorded as “no relevant effect; also recorded: lack of relevant effect”. Moreover, the “discontinuation because of adverse events” value in [5] (n = 22) is on record as “no subject discontinued because of AEs”. Besides, the “severity of the majority of treatment-emergent adverse events” value in [5] (n = 22, upadacitinib 30 mg once daily and bupropion 150 mg) is “mild in severity”. For the same compound, in data set [6] (setting [16]), the “decrease in upadacitinib AUC” value was ~60% and the “decrease in upadacitinib Cmax” value is recorded as “approximately 50%”. Further, in data set [6] (setting [17]), the “increase in upadacitinib AUC” value is given as 75% and the “increase in upadacitinib Cmax” value is 70%. Besides, in [7], the “dose eliminated unchanged in urine” value is “approximately 20%”. Further, the “inhibition or induction of the activity of CYP enzymes” value in [8] is reported as “did not inhibit or induce”. In addition, the “inhibitor or inducer of drug-metabolizing enzymes, including CYP2B6” value in data set [8] (in vitro) is on record as “not an inhibitor or inducer”. Besides, the “CYP2B6 mRNA expression” value with CYP2B6 mRNA is on record as “increase in CYP2B6 mRNA expression”. Further, in data set [9], the “effects on CYP1A2, CYP2C9, CYP2C19, or CYP2D6 activity” value is listed as “no relevant effects”. Besides, in the data set on JAK1, the JAK1 inhibition result was “potently inhibits”.

The AUC(0-inf) is total exposure, with the tail of the curve extrapolated. Broadly, the AUC(0-t) is the area under the concentration-time curve up to a stated or last time point. For orientation: Cmax means the maximum level reached in the sampled fluid or tissue.
